In ChEMBL document CHEMBL3407388, “Synthesis, anticancer activity and molecular docking studies on a series of heterocyclic trans-cyanocombretastatin analogues as antitubulin agents” (2015):

Tests used:
Type in all cases: functional
[1] = Cytotoxicity against human OVCAR5 cells assessed as growth inhibition after 48 hrs by SRB assay; conditions: OVCAR-5, 48 h
Procedure, shortened: (§1)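 NCI 60-cell panel; compounds passing a single-dose screen (10−5 M, 48 h) were tested at five 10-fold dilutions (10−4 to 10−8 M) with 48 h drug exposure. GI50 is the molar concentration giving 50% reduction in net cell growth relative to cell numbers on day 0.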

KM12 = test: Cytotoxicity against human KM12 cells assessed as growth inhibition after 48 hrs by SRB assay; conditions: KM12, 48 h; procedure, shortened: as §1
SN12C = test: Cytotoxicity against human SN12C cells assessed as growth inhibition after 48 hrs by SRB assay; procedure, shortened: as §1
SK-OV-3 = test: Cytotoxicity against human SKOV3 cells assessed as growth inhibition after 48 hrs by SRB assay; conditions: SK-OV-3, 48 h; procedure, shortened: as §1
MCF7 = test: Cytotoxicity against human MCF7 cells assessed as growth inhibition after 48 hrs by SRB assay; conditions: MCF7, 48 h; procedure, shortened: as §1
786-0 = test: Cytotoxicity against human 786-0 cells assessed as growth inhibition after 48 hrs by SRB assay; conditions: 786-0, 48 h; procedure, shortened: as §1
MDA-MB-435 = test: Cytotoxicity against human MDA-MB-435 cells assessed as growth inhibition after 48 hrs by SRB assay; conditions: MDA-MB-435, 48 h; procedure, shortened: as §1
LOX IMVI = test: Cytotoxicity against human LOXIMVI cells assessed as growth inhibition after 48 hrs by SRB assay; procedure, shortened: as §1
HT-29 = test: Cytotoxicity against human HT-29 cells assessed as growth inhibition after 48 hrs by SRB assay; conditions: HT-29, 48 h; procedure, shortened: as §1
A498 = test: Cytotoxicity against human A498 cells assessed as growth inhibition after 48 hrs by SRB assay; conditions: A498, 48 h; procedure, shortened: as §1
[2] = Cytotoxicity against human PC3 cells assessed as growth inhibition after 48 hrs by SRB assay; conditions: PC-3, 48 h; procedure, shortened: as §1
HL-60(TB) = test: Cytotoxicity against human HL-60(TB) cells assessed as growth inhibition after 48 hrs by SRB assay; conditions: HL-60, 48 h
Procedure, shortened: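 NCI 60-cell panel, leukemia subpanel. Five-dose screen at 10-fold dilutions from 10−4 to 10−8 M with 48 h drug exposure. GI50 is the molar concentration giving 50% reduction in net cell growth compared with cell numbers on day 0.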

[3] = Cytotoxicity against human Hs578T cells assessed as growth inhibition after 48 hrs by SRB assay; conditions: Hs-578T; procedure, shortened: as §1
[4] = Cytotoxicity against human OVCAR8 cells assessed as growth inhibition after 48 hrs by SRB assay; conditions: OVCAR-8, 48 h; procedure, shortened: as §1
BT-549 = test: Cytotoxicity against human BT549 cells assessed as growth inhibition after 48 hrs by SRB assay; conditions: BT-549, 48 h; procedure, shortened: as §1
K562 = test: Cytotoxicity against human K562 cells assessed as growth inhibition after 48 hrs by SRB assay; conditions: K562, 48 h; procedure, shortened: as §1
CAKI-1 = test: Cytotoxicity against human Caki1 cells assessed as growth inhibition after 48 hrs by SRB assay; conditions: CAKI-1, 48 h; procedure, shortened: as §1
IGROV-1 = test: Cytotoxicity against human IGROV1 cells assessed as growth inhibition after 48 hrs by SRB assay; conditions: IGROV-1, 48 h; procedure, shortened: as §1
MOLT-4 = test: Cytotoxicity against human MOLT4 cells assessed as growth inhibition after 48 hrs by SRB assay; conditions: MOLT-4, 48 h; procedure, shortened: as §1
SNB-19 = test: Cytotoxicity against human SNB19 cells assessed as growth inhibition after 48 hrs by SRB assay; conditions: SNB-19, 48 h; procedure, shortened: as §1
DU-145 = test: Cytotoxicity against human DU145 cells assessed as growth inhibition after 48 hrs by SRB assay; conditions: DU-145, 48 h; procedure, shortened: as §1
RXF 393 = test: Cytotoxicity against human RXF393 cells assessed as growth inhibition after 48 hrs by SRB assay; conditions: RXF 393, 48 h; procedure, shortened: as §1
M14 = test: Cytotoxicity against human M14 cells assessed as growth inhibition after 48 hrs by SRB assay; conditions: M14, 48 h; procedure, shortened: as §1
HCC 2998 = test: Cytotoxicity against human HCC2998 cells assessed as growth inhibition after 48 hrs by SRB assay; conditions: HCC 2998, 48 h; procedure, shortened: as §1
[5] = Cytotoxicity against human HCT116 cells assessed as growth inhibition after 48 hrs by SRB assay; conditions: HCT-116, 48 h; procedure, shortened: as §1
NCI-H460 = test: Cytotoxicity against human NCI-H460 cells assessed as growth inhibition after 48 hrs by SRB assay; conditions: NCI-H460, 48 h; procedure, shortened: as §1
U-251 = test: Cytotoxicity against human U251 cells assessed as growth inhibition after 48 hrs by SRB assay; conditions: U-251, 48 h
[6] = Cytotoxicity against human UO31 cells assessed as growth inhibition after 48 hrs by SRB assay; conditions: UO-31, 48 h
SF-539 = test: Cytotoxicity against human SF539 cells assessed as growth inhibition after 48 hrs by SRB assay; conditions: SF-539, 48 h; procedure, shortened: as §1
[7] = Cytotoxicity against human NCI-ADR-RES cells assessed as growth inhibition after 48 hrs by SRB assay; procedure, shortened: as §1
NCI-H226 = test: Cytotoxicity against human NCI-H226 cells assessed as growth inhibition after 48 hrs by SRB assay; conditions: NCI-H226, 48 h; procedure, shortened: as §1
SK-MEL-5 = test: Cytotoxicity against human SK-MEL-5 cells assessed as growth inhibition after 48 hrs by SRB assay; conditions: SK-MEL-5, 48 h; procedure, shortened: as §1
RPMI-8226 = test: Cytotoxicity against human RPMI8226 cells assessed as growth inhibition after 48 hrs by SRB assay; conditions: RPMI-8226, 48 h; procedure, shortened: as §1
SF-268 = test: Cytotoxicity against human SF268 cells assessed as growth inhibition after 48 hrs by SRB assay; conditions: SF-268, 48 h; procedure, shortened: as §1
[8] = Cytotoxicity against human OVCAR4 cells assessed as growth inhibition after 48 hrs by SRB assay; conditions: OVCAR-4, 48 h; procedure, shortened: as §1
MDA-MB-231 = test: Cytotoxicity against human MDA-MB-231 cells assessed as growth inhibition after 48 hrs by SRB assay; conditions: MDA-MB-231, 48 h; procedure, shortened: as §1
[9] = Cytotoxicity against human UACC62 cells assessed as growth inhibition after 48 hrs by SRB assay; conditions: UACC-62, 48 h
COLO 205 = test: Cytotoxicity against human COLO205 cells assessed as growth inhibition after 48 hrs by SRB assay; conditions: COLO 205, 48 h; procedure, shortened: as §1
SF-295 = test: Cytotoxicity against human SF295 cells assessed as growth inhibition after 48 hrs by SRB assay; conditions: SF-295, 48 h; procedure, shortened: as §1
[10] = Cytotoxicity against human HCT15 cells assessed as growth inhibition after 48 hrs by SRB assay; conditions: HCT-15, 48 h; procedure, shortened: as §1
NCI-H23 = test: Cytotoxicity against human NCI-H23 cells assessed as growth inhibition after 48 hrs by SRB assay; conditions: NCI-H23, 48 h; procedure, shortened: as §1
SW-620 = test: Cytotoxicity against human SW620 cells assessed as growth inhibition after 48 hrs by SRB assay; conditions: SW-620, 48 h
TK-10 = test: Cytotoxicity against human TK10 cells assessed as growth inhibition after 48 hrs by SRB assay; conditions: TK-10, 48 h

## COc1cc(/C(C#N)=C/c2c[nH]c3ccccc23)cc(OC)c1OC
[1]
  GI50: 10.6 µM
KM12
  GI50: 0.043 µM
SN12C
  GI50: 0.699 µM
SK-OV-3
  GI50: 0.051 µM
MCF7
  GI50: 0.034 µM
786-0
  GI50: 0.09 µM
MDA-MB-435
  GI50: 0.024 µM
LOX IMVI
  GI50: 0.075 µM
HT-29
  GI50: 0.038 µM
A498
  GI50: 0.035 µM
[2]
  GI50: 0.054 µM
HL-60(TB)
  GI50: 0.048 µM
[3]
  GI50: 0.131 µM
[4]
  GI50: 0.121 µM
BT-549
  GI50: 1.94 µM
K562
  GI50: 0.04 µM
CAKI-1
  GI50: 0.058 µM
IGROV-1
  GI50: 0.417 µM
MOLT-4
  GI50: 0.131 µM
SNB-19
  GI50: 0.076 µM
DU-145
  GI50: 0.132 µM
RXF 393
  GI50: 0.036 µM
M14
  GI50: 0.053 µM
HCC 2998
  GI50: 0.107 µM
[5]
  GI50: 0.048 µM
NCI-H460
  GI50: 0.041 µM
U-251
  GI50: 0.05 µM
[6]
  GI50: 1.41 µM
SF-539
  GI50: 0.099 µM
[7]
  GI50: 0.039 µM
NCI-H226
  GI50: 0.194 µM
SK-MEL-5
  GI50: 0.042 µM
RPMI-8226
  GI50: 0.231 µM
SF-268
  GI50: 2.54 µM
[8]
  GI50: 0.338 µM
MDA-MB-231
  GI50: 0.245 µM
[9]
  GI50: 0.048 µM
COLO 205
  GI50: 0.474 µM
SF-295
  GI50: 0.042 µM
[10]
  GI50: 0.051 µM
NCI-H23
  GI50: 0.133 µM
SW-620
  GI50: 0.047 µM
TK-10
  GI50: 11.1 µM

## COc1cc(/C(C#N)=C/c2cc3ccccc3o2)cc(OC)c1OC
[1]
  GI50: 0.042 µM
KM12
  GI50: < 0.01 µM
SN12C
  GI50: < 0.01 µM
SK-OV-3
  GI50: < 0.01 µM
MCF7
  GI50: 0.023 µM
786-0
  GI50: < 0.01 µM
MDA-MB-435
  GI50: < 0.01 µM
LOX IMVI
  GI50: < 0.01 µM
HT-29
  GI50: < 0.01 µM
A498
  GI50: < 0.01 µM
[2]
  GI50: < 0.01 µM
HL-60(TB)
  GI50: < 0.01 µM
[3]
  GI50: < 0.01 µM
[4]
  GI50: < 0.01 µM
BT-549
  GI50: 0.029 µM
K562
  GI50: < 0.01 µM
CAKI-1
  GI50: < 0.01 µM
IGROV-1
  GI50: 0.022 µM
MOLT-4
  GI50: 0.047 µM
SNB-19
  GI50: < 0.01 µM
DU-145
  GI50: < 0.01 µM
RXF 393
  GI50: < 0.01 µM
M14
  GI50: < 0.01 µM
HCC 2998
  GI50: 0.01 µM
[5]
  GI50: < 0.01 µM
NCI-H460
  GI50: < 0.01 µM
U-251
  GI50: < 0.01 µM
[6]
  GI50: 2.29 µM
SF-539
  GI50: < 0.01 µM
[7]
  GI50: < 0.01 µM
NCI-H226
  GI50: < 0.01 µM
SK-MEL-5
  GI50: < 0.01 µM
RPMI-8226
  GI50: 0.019 µM
SF-268
  GI50: 0.247 µM
[8]
  GI50: 0.039 µM
MDA-MB-231
  GI50: 0.028 µM
[9]
  GI50: < 0.01 µM
COLO 205
  GI50: < 0.01 µM
SF-295
  GI50: < 0.01 µM
[10]
  GI50: < 0.01 µM
NCI-H23
  GI50: < 0.01 µM
SW-620
  GI50: < 0.01 µM
TK-10
  GI50: 73.6 µM
